For one assay, the system named is Aspergillus fumigatus. Description: In-vitro minimum inhibitory concentration against the growth of Aspergillus fumigatus. In kind it is functional. The gist of the method:
(§1)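 Broth microdilution following NCCLS, run in 96-well plates with RPMI 1640 medium buffered with MOPS. The MIC was the endpoint against each fungal isolate.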

The next assay deals with Sporothrix schenckii. Kind of assay: In-vitro minimum inhibitory concentration against the growth of Sporothrix schenckii. In kind it is functional. Put shortly:
as §1

The test system of a further assay is Trichophyton benhamiae. Kind of assay: In-vitro minimum inhibitory concentration against the growth of Trichophyton mentagrophytes. The class given is functional, Trichophyton mentagraphytes. Put shortly:
as §1

Another assay relates to Candida parapsilosis. Kind of assay: In-vitro minimum inhibitory concentration against the growth of Candida parapsilosis (ATCC 22019). The class given is functional. The settings on record: Lodderomyces parapsilosis. The gist of the method: as §1
For a further assay, the system named is Escherichia coli. Description: In-vitro minimum inhibitory concentration against the growth of Escherichia coli. The class given is functional. Put shortly: (§2)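 Broth microdilution following NCCLS against each bacterial strain, with the MIC taken as the endpoint.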
For another assay, the system named is Enterococcus faecalis. Kind of assay: In-vitro minimum inhibitory concentration against the growth of Streptococcus faecalis. The class given is functional. Put shortly: as §2
The test system of another assay is Pseudomonas aeruginosa. Description: In-vitro minimum inhibitory concentration against the growth of Pseudomonas aeruginosa. In kind it is functional. The gist of the method: as §2
Another assay deals with Klebsiella pneumoniae. Description: In-vitro minimum inhibitory concentration against the growth of Klebsiella pneumoniae. The class given is functional. The gist of the method: as §2
In the next assay the test system is Candida albicans. Kind of assay: In-vitro minimum inhibitory concentration against the growth of Candida albicans. The class given is functional. Put shortly:
as §1

A further assay concerns Staphylococcus aureus. Kind of assay: In-vitro minimum inhibitory concentration against the growth of Staphylococcus aureus. The class given is functional. Put shortly:
as §2

Another assay deals with Cryptococcus neoformans. Description: In-vitro minimum inhibitory concentration against the growth of Cryptococcus neoformans. In kind it is functional. Put shortly:
as §1

The test system of assay [1] is Rattus norvegicus. Description: Anticancer activity against Walker 256 carcinosarcoma in rats at a dose of 10 mg/kg [Active]. The class given is functional.
Assay [2] deals with Rattus norvegicus. Description: Anticancer activity against Walker 256 carcinosarcoma in rats at a dose of 50 mg/kg [Inactive]. The class given is functional.

≈ marks a conversion by molar mass, not a printed value. Bounds are passed on as bounds.

Regarding `O=C1c2ccccc2C(=O)c2c1n[nH]c2C(=O)NCCO`, the MIC is more than 50 µg/mL in the assay with Aspergillus fumigatus; more than 50 µg/mL with Sporothrix schenckii; more than 50 µg/mL against Trichophyton benhamiae; more than 50 µg/mL against Candida parapsilosis; 25 µg/mL (≈ 87.6 µM) against Escherichia coli; more than 50 µg/mL against Enterococcus faecalis. For the same molecule, the MIC in the assay with Pseudomonas aeruginosa is more than 50 µg/mL; against Klebsiella pneumoniae, 25 µg/mL (≈ 87.6 µM); against Candida albicans, more than 50 µg/mL; in the assay with Staphylococcus aureus it was more than 50 µg/mL; with Cryptococcus neoformans it was more than 50 µg/mL.

As to `NC[C@H]1O[C@H](O[C@H]2[C@H](O)[C@@H](O[C@H]3O[C@H](CO)[C@@H](O)[C@H](N)[C@H]3O)[C@H](N)C[C@@H]2N)[C@H](O)[C@@H](O)[C@@H]1O` [KANAMYCIN], the minimal inhibitory concentration (MIC) with Escherichia coli is 16 µg/mL (≈ 33 µM); with Pseudomonas aeruginosa, more than 128 µg/mL; against Klebsiella pneumoniae, 32 µg/mL (≈ 66 µM); against Staphylococcus aureus it was 2 µg/mL (≈ 4.13 µM).

On to `Clc1ccc(COC(Cn2ccnc2)c2ccc(Cl)cc2Cl)c(Cl)c1` (stereo not given) [MICONAZOLE], for which the MIC is 12.5 µg/mL (≈ 30 µM) with Aspergillus fumigatus, less than 0.78 µg/mL against Trichophyton benhamiae, 25 µg/mL (≈ 60.1 µM) with Candida albicans and 12.5 µg/mL (≈ 30 µM) in the assay with Cryptococcus neoformans.

`CCOC(=O)c1[nH]nc2c1C(=O)c1ccccc1C2=O`: the MIC against Aspergillus fumigatus was more than 50 µg/mL; against Sporothrix schenckii, more than 50 µg/mL; in the assay with Trichophyton benhamiae it was more than 50 µg/mL; against Candida parapsilosis it was more than 50 µg/mL; against Escherichia coli it was 25 µg/mL (≈ 92.5 µM); in the assay on Enterococcus faecalis, 12.5 µg/mL (≈ 46.3 µM). Moreover, the MIC was more than 50 µg/mL in the assay with Pseudomonas aeruginosa; 12.5 µg/mL (≈ 46.3 µM) against Klebsiella pneumoniae; more than 50 µg/mL in the assay on Candida albicans; 25 µg/mL (≈ 92.5 µM) with Staphylococcus aureus; more than 50 µg/mL against Cryptococcus neoformans.

In the case of `C[C@@H]1[C@H](O)[C@@H](C)/C=C/C=C/C=C/C=C/C=C/C=C/C=C/[C@H](O[C@@H]2O[C@H](C)[C@@H](O)[C@H](N)[C@@H]2O)C[C@@H]2O[C@](O)(C[C@@H](O)C[C@@H](O)[C@H](O)CC[C@@H](O)C[C@@H](O)CC(=O)O[C@H]1C)C[C@H](O)[C@H]2C(=O)O` [AMPHOTERICIN B], the values for the MIC in the assay on Trichophyton benhamiae, with Candida albicans and with Cryptococcus neoformans were 1.56 µg/mL (≈ 1.69 µM), 0.39 µg/mL (≈ 0.422 µM) and 0.78 µg/mL (≈ 0.844 µM), respectively.

As for `NNC(=O)c1[nH]nc2c1C(=O)c1ccccc1C2=O`, the MIC in the assay on Aspergillus fumigatus, against Sporothrix schenckii, against Trichophyton benhamiae, in the assay with Candida parapsilosis, in the assay with Escherichia coli and with Enterococcus faecalis was more than 50 µg/mL throughout. Besides, the MIC in the assay on Pseudomonas aeruginosa, against Klebsiella pneumoniae, with Candida albicans, in the assay on Staphylococcus aureus and with Cryptococcus neoformans was more than 50 µg/mL in each case.

As for GENTAMICIN, the MIC stood at 0.78 µg/mL in the assay on Pseudomonas aeruginosa, 0.39 µg/mL in the assay with Klebsiella pneumoniae and 0.78 µg/mL with Staphylococcus aureus.

Turning to `O=C1C=CC(=O)c2c(O)ccc(O)c21` [NAPHTHAZALIN], the T/C in the assay on Rattus norvegicus [1] stood at 37%.

As to `CNC(=O)c1[nH]nc2c1C(=O)c1ccccc1C2=O`, the MIC was more than 50 µg/mL in the assay on Aspergillus fumigatus; more than 50 µg/mL against Sporothrix schenckii; more than 50 µg/mL in the assay with Trichophyton benhamiae; 50 µg/mL (≈ 196 µM) in the assay on Candida parapsilosis; more than 50 µg/mL in the assay on Escherichia coli; more than 50 µg/mL against Enterococcus faecalis. Further, the MIC against Pseudomonas aeruginosa was more than 50 µg/mL; in the assay with Klebsiella pneumoniae, 25 µg/mL (≈ 97.9 µM); against Candida albicans it was more than 50 µg/mL; against Staphylococcus aureus, more than 50 µg/mL; against Cryptococcus neoformans, more than 50 µg/mL.

On to `NNC(=O)c1[nH]nc2c(O)c3ccccc3c(O)c12`, for which the MIC in the assay on Aspergillus fumigatus, in the assay with Sporothrix schenckii, against Trichophyton benhamiae, against Candida parapsilosis, against Escherichia coli and against Enterococcus faecalis was more than 50 µg/mL in each case. Further, the MIC against Pseudomonas aeruginosa was more than 50 µg/mL; against Klebsiella pneumoniae, more than 50 µg/mL; against Candida albicans it was 25 µg/mL (≈ 96.8 µM); in the assay with Staphylococcus aureus it was more than 50 µg/mL; in the assay with Cryptococcus neoformans, 25 µg/mL (≈ 96.8 µM).

As to `OC(Cn1cncn1)(Cn1cncn1)c1ccc(F)cc1F` [FLUCONAZOLE], the MIC with Aspergillus fumigatus was found to be 2 µg/mL (≈ 6.53 µM); against Sporothrix schenckii, 2 µg/mL (≈ 6.53 µM); against Trichophyton benhamiae, 0.5 µg/mL (≈ 1.63 µM); in the assay with Candida parapsilosis, 2 µg/mL (≈ 6.53 µM); against Candida albicans, 1 µg/mL (≈ 3.27 µM); against Cryptococcus neoformans, 1 µg/mL (≈ 3.27 µM).

Turning to `CCCCNC(=O)c1[nH]nc2c1C(=O)c1ccccc1C2=O`, the MIC in the assay with Aspergillus fumigatus, against Sporothrix schenckii, in the assay with Trichophyton benhamiae, with Candida parapsilosis, in the assay with Escherichia coli and in the assay with Enterococcus faecalis was more than 50 µg/mL in each case. Also, the MIC in the assay on Pseudomonas aeruginosa, with Klebsiella pneumoniae, with Candida albicans, in the assay on Staphylococcus aureus and against Cryptococcus neoformans was more than 50 µg/mL each time.

Regarding NYSTATIN, the minimum inhibitory concentration (MIC) in the assay with Sporothrix schenckii is 13.2 µg/mL; against Candida albicans it was 7.8 µg/mL; with Cryptococcus neoformans, 3.5 µg/mL.

For `C=CCNC(=O)c1[nH]nc2c1C(=O)c1ccccc1C2=O`, the MIC in the assay on Aspergillus fumigatus was more than 50 µg/mL; with Sporothrix schenckii it was more than 50 µg/mL; against Trichophyton benhamiae, more than 50 µg/mL; against Candida parapsilosis it was more than 50 µg/mL; against Escherichia coli, 12.5 µg/mL (≈ 44.4 µM); with Enterococcus faecalis, more than 50 µg/mL. In addition, the MIC in the assay on Pseudomonas aeruginosa is more than 50 µg/mL; in the assay with Klebsiella pneumoniae it was 12.5 µg/mL (≈ 44.4 µM); against Candida albicans, more than 50 µg/mL; against Staphylococcus aureus it was more than 50 µg/mL; with Cryptococcus neoformans, more than 50 µg/mL.

`O=C(NNc1ccc([N+](=O)[O-])cc1[N+](=O)[O-])c1[nH]nc2c(O)c3ccccc3c(O)c12`: the minimal inhibitory concentration (MIC) in the assay on Aspergillus fumigatus, in the assay with Sporothrix schenckii, in the assay with Trichophyton benhamiae, in the assay on Candida parapsilosis, with Escherichia coli and against Enterococcus faecalis was more than 50 µg/mL each time. In addition, the MIC was more than 50 µg/mL against Pseudomonas aeruginosa; more than 50 µg/mL against Klebsiella pneumoniae; 25 µg/mL (≈ 58.9 µM) in the assay on Candida albicans; more than 50 µg/mL in the assay on Staphylococcus aureus; more than 50 µg/mL against Cryptococcus neoformans.

As to `O=C1c2ccccc2C(=O)c2c1n[nH]c2C(=O)NNc1ccccc1`, the MIC was more than 50 µg/mL against Aspergillus fumigatus; more than 50 µg/mL in the assay on Sporothrix schenckii; more than 50 µg/mL in the assay on Trichophyton benhamiae; more than 50 µg/mL against Candida parapsilosis; more than 50 µg/mL in the assay on Escherichia coli; 25 µg/mL (≈ 75.2 µM) against Enterococcus faecalis. Also, the MIC was more than 50 µg/mL with Pseudomonas aeruginosa; 12.5 µg/mL (≈ 37.6 µM) in the assay on Klebsiella pneumoniae; more than 50 µg/mL against Candida albicans; more than 50 µg/mL in the assay with Staphylococcus aureus; more than 50 µg/mL in the assay on Cryptococcus neoformans.

Consider `CCOC(=O)c1[nH]nc2c(O)c3ccccc3c(O)c12`, for which the MIC was found to be 25 µg/mL (≈ 91.8 µM) with Aspergillus fumigatus; 50 µg/mL (≈ 184 µM) against Sporothrix schenckii; 25 µg/mL (≈ 91.8 µM) against Trichophyton benhamiae; 12.5 µg/mL (≈ 45.9 µM) against Candida parapsilosis; 6.25 µg/mL (≈ 23 µM) in the assay on Escherichia coli; 25 µg/mL (≈ 91.8 µM) against Enterococcus faecalis. The MIC was more than 50 µg/mL against Pseudomonas aeruginosa; 6.25 µg/mL (≈ 23 µM) with Klebsiella pneumoniae; 6.25 µg/mL (≈ 23 µM) in the assay with Candida albicans; 25 µg/mL (≈ 91.8 µM) against Staphylococcus aureus; 6.25 µg/mL (≈ 23 µM) against Cryptococcus neoformans.

On to `O=C1c2ccccc2C(=O)c2[nH]ncc21`, for which the T/C with Rattus norvegicus [2] is 115%.

Usually MIC stands for the lowest concentration found to suppress growth. High values mean weaker potency, low ones greater potency. One may read the T/C as the result in the treated group divided by that in the control group, in per cent.
